According to ChEMBL document CHEMBL3351743, “Chemopreventive effects of (-)-hinokinin against 1,2-dimethylhydrazine-induced genotoxicity and preneoplastic lesions in rat colon” (J Nat Prod, 2014):
Calls of active or inactive are those of the source. The calls are words filed in the database; no cut-off is given here.

Legend:
Rattus norvegicus [1] = experiment: Toxicity in Wistar rat assessed as body weight gain at 10 to 40 mg/kg, po administered daily for 7 days; type: organism-based; parameters: dose 10-40 mg/kg, route oral; conditions: in vivo, 168 h
Method in brief: (§1)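 Male Wistar rats, six per group, compound dosed by gavage in water/Tween 80 (97:3) daily for 7 days, with or without DMH 40 mg/kg sc. Body weight and water intake recorded daily; mean ± SD.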

Rattus norvegicus [2] = experiment: Toxicity in Wistar rat assessed as body weight gain at 40 mg/kg, po administered five times per week for 4 weeks; type: organism-based; parameters: dose 40 mg/kg, route oral; conditions: in vivo, 672 h
Method in brief: (§2)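 Male Wistar rats, six per group, dosed by gavage in water/Tween 80 (97:3) five times weekly for 4 weeks, with or without DMH (four sc injections of 40 mg/kg in the first 2 weeks). Body weight and water intake recorded daily; mean ± SD.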

Rattus norvegicus [3] = experiment: Toxicity in Wistar rat assessed as change in water intake at 10 to 40 mg/kg, po administered daily for 7 days; type: organism-based; parameters: dose 10-40 mg/kg, route oral; conditions: in vivo, 168 h; method in brief: as §1
Rattus norvegicus [4] = experiment: Toxicity in Wistar rat assessed as change in water intake at 40 mg/kg, po administered five times per week for 4 weeks; type: organism-based; parameters: dose 40 mg/kg, route oral; conditions: in vivo, 672 h; method in brief: as §2
Rattus norvegicus [5] = experiment: Antigenotoxic activity in Wistar rat peripheral blood assessed as reduction in DMH-induced increase in nucleoids at 10 mg/kg, po administered daily for 7 days; type: functional; parameters: scale not given: the % may be the effect or the level left
Method in brief: (§3)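 Male Wistar rats, six per group. Compound in water/Tween 80 (97:3) given by daily gavage for 7 days. DMH 40 mg/kg sc given 4 h before sampling on day 7. Cells used only at ≥80% viability. Scoring: 100 nucleoids per animal visually classed 0–3 by tail length relative to head diameter. % reduction = (DMH − treated)/(DMH − negative control) × 100, based on damaged cells.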

Rattus norvegicus [6] = experiment: Antigenotoxic activity in Wistar rat peripheral blood assessed as reduction in DMH-induced increase in nucleoids at 20 mg/kg, po administered daily for 7 days; type: functional; parameters: scale not given: the % may be the effect or the level left; method in brief: as §3
Rattus norvegicus [7] = experiment: Antigenotoxic activity in Wistar rat peripheral blood assessed as reduction in DMH-induced increase in nucleoids at 40 mg/kg, po administered daily for 7 days; type: functional; parameters: scale not given: the % may be the effect or the level left; method in brief: as §3
Rattus norvegicus [8] = experiment: Anticarcinogenic activity in Wistar rat colon assessed as reduction in frequency of DMH-induced aberrant crypt foci in proximal segment at 10 to 40 mg/kg, po administered five times per week for 4 weeks; type: functional, organism-based
Method in brief: (§4)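 Male Wistar rats (~120 g, 4−5 weeks old, 1 week acclimation), six per group. Compound in water/Tween 80 (97:3) given by gavage five times weekly for 4 weeks. DMH dissolved in EDTA solution, 160 mg/kg total given as four sc injections of 40 mg/kg, twice weekly over the first 2 weeks. Colons formalin-fixed 24 h, stained with 0.02% methylene blue; 50 fields per segment at 100×; ACF counted, mean ± SD, ANOVA/Tukey.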

Rattus norvegicus [9] = experiment: Anticarcinogenic activity in Wistar rat colon assessed as reduction in frequency of DMH-induced aberrant crypt foci in middle segment at 10 to 40 mg/kg, po administered five times per week for 4 weeks; type: functional, organism-based; method in brief: as §4
Rattus norvegicus [10] = experiment: Anticarcinogenic activity in Wistar rat colon assessed as reduction in frequency of DMH-induced aberrant crypt foci in distal segment at 10 to 40 mg/kg, po administered five times per week for 4 weeks; type: functional, organism-based; method in brief: as §4

SMILES: O=C1OC[C@H](Cc2ccc3c(c2)OCO3)[C@H]1Cc1ccc2c(c1)OCO2 [HINOKININ]
- Activity (Rattus norvegicus [1]): Non-toxic
- Activity (Rattus norvegicus [2]): Non-toxic
- Activity (Rattus norvegicus [3]): Non-toxic
- Activity (Rattus norvegicus [4]): Non-toxic
- Activity (Rattus norvegicus [5]): 43.2%
- Activity (Rattus norvegicus [6]): 50.4%
- Activity (Rattus norvegicus [7]): 54.7%
- Activity (Rattus norvegicus [8]): inactive
- Activity (Rattus norvegicus [9]): Active
- Activity (Rattus norvegicus [10]): Active
